pEC50: −log10 of the molar value. Activity calls are given as the source filed them.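 The calls were made as follows: active = mean EC50 below 10 µM; inactive = the rest.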
Target: Apelin receptor (Homo sapiens) (UniProt P35414)
Assay: apelin receptor activation by small molecules – cell-based, CHO-K1 AGTRL-1, PathHunter luminescence, set 4, SAR follow-up (AID 493183)
Conditions: CHO-K1 AGTRL-1 PathHunter beta-arrestin
Summary of the method: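 System: CHO-K1 APJ β-arrestin enzyme-fragment complementation cell line | Timing: Cells seeded overnight, compound exposure 90 min at 25 °C, detection 60 min | Technique: Luminescence from β-gal fragment complementation after adding detection reagent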

Chain of Apelin receptor (Homo sapiens) (P35414 whole entry, looked up): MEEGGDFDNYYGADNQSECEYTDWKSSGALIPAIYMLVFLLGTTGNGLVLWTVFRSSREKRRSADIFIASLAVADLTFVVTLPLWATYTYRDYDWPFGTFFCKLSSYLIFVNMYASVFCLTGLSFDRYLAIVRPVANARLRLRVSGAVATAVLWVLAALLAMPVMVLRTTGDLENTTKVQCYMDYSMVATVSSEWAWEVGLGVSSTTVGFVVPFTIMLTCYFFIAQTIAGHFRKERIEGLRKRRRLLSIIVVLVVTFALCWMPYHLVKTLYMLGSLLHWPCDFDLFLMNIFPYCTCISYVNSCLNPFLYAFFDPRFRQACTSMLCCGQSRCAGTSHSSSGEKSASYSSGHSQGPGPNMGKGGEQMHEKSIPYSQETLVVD

Compound	EC50	pEC50
O=S(=O)(Nc1cc(Cl)c(O)c(Cl)c1)c1ccccc1	> 79 µM (inactive)	–
Cc1cc(O)c(C(C)C)cc1NS(=O)(=O)c1ccccc1	> 79 µM (inactive)	–
COC(=O)c1cc(NS(=O)(=O)c2ccccc2)ccc1O	> 79 µM (inactive)	–

The remaining lines, values ahead:

EC50	pEC50	Compound
–	5.19	CC1=CC(=O)C(C(C)C)=C/C1=N/OS(=O)(=O)c1cccnc1
–	5.42	CC1=CC(=O)C(C(C)C)=C/C1=N/OS(=O)(=O)c1ccc(OC(F)(F)F)cc1
–	5.43	CC1=CC(=O)C(C(C)C)=C/C1=N/OS(=O)(=O)c1ccc(C(F)(F)F)cc1
inactive	–	CC1=CC(=O)C(C(C)C)=C/C1=N/OS(=O)(=O)c1ccc(C(C)(C)C)cc1

Reference: PubChem BioAssay AID493183 (Sanford-Burnham Center for Chemical Genomics, 2011)
